Assay outcomes (PubChem)
Only some compounds are listed: those with a hit (about 3.9% of all), similar ones and a draw of the others.
AHR act – activators of human aryl hydrocarbon receptor | activation, % at 5 µM | AID 2796 | 320,000 compounds, 2.5% hits | AHR-responsive luciferase reporter cells, luminescence | P35869; in the data active means activation above about 47%;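 further: 0% = vehicle wells and 100% = reference agonist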
FXN GAA850 act – frataxin GAA850 promoter activation; HEK293 lucGAA850 FXN promoter luciferase reporter, 24 h; percent of 10 µM SAHA response; activation, % at 6 µM; 360,000 compounds, 0.56% hits;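 active means activation above the average of all compounds screened plus 3 SD, cutoff fixed separately per campaign, cut at about 7.5% in these data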;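 further: 0% = DMSO wells and 100% = 10 µM SAHA wells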
HIF act – HIF pathway transcriptional activation. U2OS HRE-luciferase reporter, luminescence; normalized: DMSO 0%, desferrioxamine 100%. activation, % at 7.5 µM (by protocol). 300,000 compounds, 0.32% hits;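 active means mean activation of at least 10% of the iron chelator positive control signal, with at least half of replicates also reaching 10%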
SR-BI uptake up – enhances SR-BI lipid uptake from DiI-HDL; 320,000 compounds, 0.096% hits; CHO ldlA[mSR-BI] cells, DiI-HDL uptake fluorescence, 3 h; 100 = double the neutral-control signal; activation, % at 12.5 µM; AID 504775;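 active means mean replicate activation of at least 60% and every replicate at or above 60%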;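 further: 0% = median plate neutral-control signal and 100% = twice that signal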
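material = CHO ldlA[mSR-BI] cells | medium = Ham's F12 with 0.5% BSA, HEPES 25 mM, pH 7.4 | reagent = fluorescent DiI-HDL, 10 µg/mL final | compound dosing = single-point compound dose | incubation = 3 h, 37 °C | measured by = bottom-read fluorescence, 550/595 nm | measure = HDL uptake via cellular fluorescence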
ABCB6 inh MLPCN – human ABCB6 transporter inhibition; K562-ABCB6 porphyrin accumulation, flow cytometry, 1 h; hits give low values; fluorescence ratio to DMSO, % at 10 µM; 360,000 compounds, 0.19% hits;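 active means fluorescence ratio to DMSO below 75%, the collection mean minus 3 SD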;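 further: signal is porphyrin accumulated inside mitochondria; 100% equals median channel fluorescence of DMSO control wells; lower ratio means ABCB6 inhibition with less porphyrin fluorescence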
SR-BI HDL uptake – inhibitors of mouse SR-BI mediated HDL lipid uptake; inhibition, % at 12.5 µM; 320,000 compounds, 0.96% hits; Q61009; AID 488896; ldlA[mSR-BI] CHO cells, DiI-HDL uptake fluorescence, 3 h;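 active means mean replicate inhibition of at least 70% and a set share of replicates each scoring 70 or more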;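 further: 0% = median of neutral control wells and 100% = median of positive control wells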
Target sequence (Q61009 whole entry, looked up): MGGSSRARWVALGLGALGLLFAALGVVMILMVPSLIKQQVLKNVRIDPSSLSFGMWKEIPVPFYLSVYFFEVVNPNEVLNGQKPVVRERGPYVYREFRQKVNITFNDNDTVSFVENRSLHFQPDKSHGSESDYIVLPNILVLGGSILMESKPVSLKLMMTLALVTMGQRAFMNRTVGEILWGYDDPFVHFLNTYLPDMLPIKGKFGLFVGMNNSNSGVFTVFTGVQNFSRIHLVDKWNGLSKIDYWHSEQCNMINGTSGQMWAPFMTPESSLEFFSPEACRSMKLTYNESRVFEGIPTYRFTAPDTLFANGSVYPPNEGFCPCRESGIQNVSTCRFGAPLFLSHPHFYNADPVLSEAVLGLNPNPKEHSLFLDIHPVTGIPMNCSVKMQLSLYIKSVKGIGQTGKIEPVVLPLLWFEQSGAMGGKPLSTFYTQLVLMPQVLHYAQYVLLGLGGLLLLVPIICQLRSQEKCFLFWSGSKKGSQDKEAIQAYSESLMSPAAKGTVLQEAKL
GAA30 FXN cntr – GAA30 FXN promoter activation counter-screen | 1,900 compounds, 66% hits | shares compounds with FXN GAA850 act | activation, % at 6 µM | HEK293 lucGAA30 FXN promoter luciferase, 24 h; DMSO = 0%, 5 µM ipriflavone = 100%;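 active means mean activation above the mean of solvent-only control wells plus 3 SD, cut at about 22% in these data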;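 further: counterscreen of GAA850 promoter hits where activity marks nonselective or luminescence artifacts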
FXN GAA850 conf – confirmation of GAA850 frataxin (FXN) promoter activators. shares compounds with FXN GAA850 act. HEK293 lucGAA850 FXN promoter luciferase reporter, 24 h; 100% = activation by SAHA. activation, % at 6 µM. 1,900 compounds, 86% hits;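 active means mean activation above a set limit taken from the primary screen, cut at about 8% in these data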;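 further: 0% = DMSO wells and 100% = 10 µM SAHA wells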
Starred values were filed as active, the others as inactive.

`CSc1ccc(CC(=O)N2CCC(n3nccc3NC(=O)C3CC3)CC2)cc1` gave AHR act 7.6, FXN GAA850 act 7.7*, HIF act 2.0, SR-BI uptake up 1.1, ABCB6 inh MLPCN 97.0, SR-BI HDL uptake -1.1, GAA30 FXN cntr 96.0* and FXN GAA850 conf 32.5*.
Screening COc1cc2sc3cc(NCc4ccc(C)o4)ccc3c(=O)c2cc1OC returned AHR act 9.0, FXN GAA850 act 10.7*, SR-BI uptake up -80.0, ABCB6 inh MLPCN 110.0, SR-BI HDL uptake 80.0*, GAA30 FXN cntr 109.4* and FXN GAA850 conf 35.2*.
For COc1ccccc1NC(=O)C(=O)c1cn(CC(=O)N2CCCC2)c2ccccc12 the results were AHR act 29.6, FXN GAA850 act 5.1, HIF act -0.2, SR-BI uptake up -67.7, ABCB6 inh MLPCN 102.0 and SR-BI HDL uptake 67.7.
O=C(NNC(=S)Nc1ccccc1)Nc1ccccc1 was read as AHR act 10.4, FXN GAA850 act 7.7*, HIF act 3.6, SR-BI uptake up 15.4, ABCB6 inh MLPCN 99.0, SR-BI HDL uptake -15.4, GAA30 FXN cntr 35.6* and FXN GAA850 conf 11.3*.
Screening CC(=O)Nc1ccccc1NC(=O)c1ccccc1 returned AHR act -1.2, FXN GAA850 act 1.2, HIF act -0.2, SR-BI uptake up 43.9, ABCB6 inh MLPCN 96.0 and SR-BI HDL uptake -43.9.
Cc1cc(NC(=O)C(C)SCC(=O)Nc2cc(C(F)(F)F)ccc2N2CCCCC2)no1 (centres undefined) was read as AHR act 0.0, FXN GAA850 act 9.1*, HIF act -0.4, SR-BI uptake up -24.8, ABCB6 inh MLPCN 102.0, SR-BI HDL uptake 24.8, GAA30 FXN cntr 24.0* and FXN GAA850 conf 16.5*.
O=C(NCc1ccco1)c1ccc(Cn2c(=O)c3ccccc3n(Cc3ccc(Cl)cc3)c2=O)cc1 was read as AHR act 4.7, FXN GAA850 act 13.9*, HIF act -0.8, SR-BI uptake up -24.4, ABCB6 inh MLPCN 89.0, SR-BI HDL uptake 24.4, GAA30 FXN cntr 22.1* and FXN GAA850 conf 14.0*.
COc1ccccc1CNC(=O)COc1ccc(Br)c(C)c1 was read as AHR act 20.3, FXN GAA850 act 2.5, HIF act 0.0, SR-BI uptake up 0.7, ABCB6 inh MLPCN 94.0 and SR-BI HDL uptake -0.7.
For Cc1ccc(-c2nc3ccccc3c(=O)n2O)cc1 the results were AHR act 9.4, FXN GAA850 act 2.0, HIF act -0.4, SR-BI uptake up -9.2, ABCB6 inh MLPCN 96.0 and SR-BI HDL uptake 9.2.
Screening O=C(NC12CC3CC(CC(C3)C1)C2)N(Cc1ccccc1)Cc1ccncc1 returned AHR act -0.3, FXN GAA850 act 10.3*, HIF act 0.1, SR-BI uptake up 11.5, ABCB6 inh MLPCN 97.0, SR-BI HDL uptake -11.5, GAA30 FXN cntr 13.0 and FXN GAA850 conf 13.2*.
`COc1cccc(CC(=O)N2CCC(n3nccc3NC(=O)C3CC3)CC2)c1` gave FXN GAA850 act -0.4, HIF act 0.5, SR-BI uptake up 5.7, ABCB6 inh MLPCN 99.0 and SR-BI HDL uptake -5.7.
Screening COc1ccc(C(=O)Nc2nc(C)c3cc4c(cc3n2)OCO4)cc1 returned AHR act 38.5, FXN GAA850 act -1.7, HIF act -0.3, SR-BI uptake up -7.4, ABCB6 inh MLPCN 100.0 and SR-BI HDL uptake 7.4.
Screening COc1ccc(NC(=O)CSCC(=O)Nc2cc(Cl)ccc2N2CCCC2)cc1 returned AHR act 29.2, FXN GAA850 act 8.5*, HIF act -16.0, SR-BI uptake up -3.6, ABCB6 inh MLPCN 86.0, SR-BI HDL uptake 3.6, GAA30 FXN cntr 8.6 and FXN GAA850 conf 5.6.
`CC1=NNC(=O)/C1=C\c1cn(-c2ccccc2)nc1-c1ccccc1` gave AHR act 0.9, FXN GAA850 act 8.0*, HIF act -7.5, SR-BI uptake up -8.5, ABCB6 inh MLPCN 92.0, SR-BI HDL uptake 8.5, GAA30 FXN cntr -47.6 and FXN GAA850 conf 14.8*.
O=C(NCC1CCCO1)c1cc(-c2ccc(F)cc2)no1 (centres undefined) was read as AHR act 12.0, FXN GAA850 act 11.2*, HIF act 13.7*, SR-BI uptake up 4.4, ABCB6 inh MLPCN 103.0, SR-BI HDL uptake -4.4, GAA30 FXN cntr 84.8* and FXN GAA850 conf 31.3*.
Screening Cc1cccc(NC(=O)CSCC(=O)Nc2cc(C(F)(F)F)ccc2N2CCOCC2)c1 returned FXN GAA850 act 13.7*, ABCB6 inh MLPCN 98.0, GAA30 FXN cntr -1.0 and FXN GAA850 conf 9.4*.
`COc1ccc(/C=C/C(=O)C2CC2)cc1COc1c(C)cccc1C` gave AHR act 13.0, FXN GAA850 act 1.1, HIF act -1.2, SR-BI uptake up -37.0, ABCB6 inh MLPCN 94.0 and SR-BI HDL uptake 37.0.
`CC(/C=C/c1ccco1)=N/NC(=O)Cc1cccs1` gave AHR act 5.0, FXN GAA850 act 8.2*, HIF act -0.7, SR-BI uptake up 7.2, ABCB6 inh MLPCN 86.0, SR-BI HDL uptake -7.2, GAA30 FXN cntr 36.6* and FXN GAA850 conf 17.5*.
`CCN(C[C@H]1N[C@@](CC)(C(=O)OC)[C@H]2C(=O)N(Cc3ccccc3)C(=O)[C@@H]12)S(=O)(=O)c1ccc(OC(F)(F)F)cc1` gave AHR act -0.9, FXN GAA850 act 11.5*, SR-BI uptake up 15.4, ABCB6 inh MLPCN 89.0, SR-BI HDL uptake -15.4, GAA30 FXN cntr 21.3 and FXN GAA850 conf 10.1*.
For CCS(=O)(=O)N1Cc2ccccc2CC1C(=O)NC(C)C12CC3CC(CC(C3)C1)C2 (centres undefined) the results were AHR act 0.7, FXN GAA850 act 12.2*, HIF act -0.1, SR-BI uptake up 19.9, ABCB6 inh MLPCN 91.0, SR-BI HDL uptake -19.9, GAA30 FXN cntr 26.8* and FXN GAA850 conf 14.4*.
For Clc1ccc(CCNc2ncnc3nc[nH]c23)cc1 the results were AHR act -4.0, FXN GAA850 act 1.7, SR-BI uptake up 7.0, ABCB6 inh MLPCN 98.0 and SR-BI HDL uptake 9.9.
Screening Cc1c(C(=O)N2CCN(C(=O)c3ccccc3)CC2)oc2ccc(F)cc12 returned AHR act 15.8, FXN GAA850 act -0.6, SR-BI uptake up -10.9, ABCB6 inh MLPCN 93.0 and SR-BI HDL uptake 10.9.
CCOC(=O)CSc1nc(N)c(C#N)c(-c2ccc(OCC)cc2)c1C#N was read as AHR act -2.3, FXN GAA850 act 13.0*, HIF act -2.1, SR-BI uptake up -17.1, ABCB6 inh MLPCN 102.0, SR-BI HDL uptake 17.1, GAA30 FXN cntr 11.8 and FXN GAA850 conf 9.1*.
